These results are taken from article PMC10455042 (Biochemical engineering journal, 2023).

The conditions of series [1]: RWRWR peptide alone; cited from earlier work.
Series [2] deals with Tau. Put plainly: Western blotting analysis of Tau levels in N2a cells treated with PROTACs. The class given is cell-based. The settings on record: N2a cells pre-treated with 10 μM PYR-41 for one hour, then co-incubated with 200 μM peptide for 12 h; western blot.
For series [3], the system named is N2a cells. Put plainly: alamarBlue cell viability assay. Format: cell-based. As to conditions: 24 h. The procedure, abridged:
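N2a cells in MEM with 10% cosmic calf serum, plated at 1×10^4 cells/well two days before the assay, then PBS-washed. Exposed to increasing peptide concentrations (up to 200 µM) for 24 h at 37 °C, ECB-washed, then given alamarBlue in serum-free medium for 4 h at 37 °C. Fluorescence read at ex 532/[…], normalised to no-peptide control (F/C), triplicate average.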

Series [4] in a line: Peptide degradation assay in N2a lysates. Format: in vitro ADME. As to conditions: 2 mg/mL N2a lysates, 37°C; HPLC, intact peptide.
For series [5] the following is noted: flow cytometry; cited from earlier work.

Where a SMILES comes first, the peptide text is derived from it. [ ]: non-standard residue; d: D form.

For RWVRWpGRWIRQ [RWRWR], the “Peptide remaining after 2 hours (previously reported)” value in series [1] is given as “approximately 80%”.

As to `CC[C@H](C)[C@H](NC(=O)[C@H](Cc1c[nH]c2ccccc12)NC(=O)[C@H](CCCNC(=N)N)NC(=O)CNC(=O)[C@H]1CCCN1C(=O)[C@@H](NC(=O)[C@H](CCCNC(=N)N)NC(=O)[C@@H](NC(=O)[C@H](Cc1c[nH]c2ccccc12)NC(=O)[C@H](CCCNC(=N)N)NC(C)=O)C(C)C)C(C)C)C(=O)N[C@@H](CCCNC(=N)N)C(=O)N[C@@H](CCC(N)=O)C(=O)N[C@@H](Cc1ccc(O)cc1)C(=O)N[C@@H](CCC(N)=O)C(=O)N[C@@H](CCC(N)=O)C(=O)N[C@@H](Cc1ccc(O)cc1)C(=O)N[C@@H](CCC(N)=O)C(=O)N[C@@H](CC(=O)O)C(=O)N[C@@H](C)C(=O)N[C@H](C(=O)N[C@@H](C)C(=O)N[C@@H](CC(=O)O)C(=O)N[C@@H](CCC(=O)O)C(=O)N[C@@H](CCC(N)=O)C(=O)NCC(N)=O)[C@@H](C)O` [Peptide 2] (Ac-RWVRV[dP]GRWIRQYQQYQDATADEQG-NH2), the “Decrease in Tau signal on co-incubation with E1 inhibitor PYR-41” value in series [2] is “decrease is negated”. Moreover, the “Effect on cell viability” value in series [3] is recorded as “minimal effects on cell viability”. For the same molecule, the “Resistance to degradation in N2a lysates” value in series [4] is given as “more resistant to degradation than its unstructured counterpart Peptide 1”.

In the case of `CC[C@H](C)[C@H](NC(=O)[C@H](Cc1ccc(O)cc1)NC(=O)[C@@H]1CCCN1C(=O)[C@H](C)NC(=O)[C@H](CC(C)C)NC(=O)[C@H](C)NC(=O)[C@H](CO)NC(=O)CNC(=O)[C@H](CO)NC(=O)CNC(=O)CNC(=O)[C@H](CCC(N)=O)NC(=O)[C@H](CCC(=O)O)NC(=O)[C@H](CC(=O)O)NC(=O)[C@H](C)NC(=O)[C@@H](NC(=O)[C@H](C)NC(=O)[C@H](CC(=O)O)NC(=O)[C@H](CCC(N)=O)NC(=O)[C@H](Cc1ccc(O)cc1)NC(=O)[C@H](CCC(N)=O)NC(=O)[C@H](CCC(N)=O)NC(=O)[C@H](Cc1ccc(O)cc1)NC(C)=O)[C@@H](C)O)C(=O)N1CCC[C@H]1C(=O)N[C@H](CCCNC(=N)N)C(=O)N[C@H](CCCNC(=N)N)C(=O)N[C@H](CCCNC(=N)N)C(=O)N[C@H](CCCNC(=N)N)C(=O)N[C@H](CCCNC(=N)N)C(=O)N[C@H](CCCNC(=N)N)C(=O)N[C@H](CCCNC(=N)N)C(=O)N[C@H](CCCNC(=N)N)C(N)=O` [Peptide 1] (Ac-YQQYQDATADEQGGSGSALAPYIP[dR][dR][dR][dR][dR][dR][dR][dR]-NH2), in series [3], the “Effect on cell viability” value is given as “minimal effects on cell viability”. Further, in series [5], the “Uptake (previously published)” value is “time-dependent uptake”.
